Measured values gathered from unrelated publications.
FGFR3: Fibroblast growth factor receptor 3 (FGFR3, Homo sapiens, UniProt P22607)
HSD11B2: 11-beta-hydroxysteroid dehydrogenase type 2 (HSD11B2, Homo sapiens, UniProt P80365)
CDK4: Cyclin-dependent kinase 4 (CDK4, Homo sapiens, UniProt P11802)

| SMILES | target | test | conditions | quantity | result |
| --- | --- | --- | --- | --- | --- |
| Cc1nn(C)cc1-c1nc2c(N3CCN(Cc4ccc(Cl)cc4)CC3)c(Cl)cnc2[nH]1 | FGFR3 | binding, competition with immobilised ligand | 1 µM | remaining binding | 70% |
| CN1CC[C@@]2(C)c3cc(OC(=O)Nc4ccccc4)ccc3N(C)[C@@H]12 | Muscarinic acetylcholine receptor M2 (CHRM2, Homo sapiens, UniProt P08172) | ligand displacement, radioligand | 10 µM | inhibition | 7.6% |
| COc1ncccc1-c1cnn2ccc(N3CCN(C(=O)OC(C)C)CC3)nc12 | Serine/threonine-protein kinase DCLK1 (DCLK1, Homo sapiens, UniProt O15075) | binding, competition with immobilised ligand | 1 µM | remaining binding | 99% |
| Clc1cccc(-c2c[nH]c3nccc(N4CCOCC4)c23)c1 | Serine/threonine-protein kinase 3 (STK3, Homo sapiens, UniProt Q13188) | thermal stability, DSF | 20 µM | ΔTm | > 8 °C |
| CCCCCCC(C)(C)c1cc(O)c2c(c1)OC(C)(C)C1CCC(=O)CC21 (stereo not shown) | HSD11B2 | enzyme activity, inhibitor | 20 µM, lysate | inhibition | < 40% |
| C#Cc1n[nH]c2c(-c3cn([C@@H](C)c4ccccn4)c(=O)[nH]c3=O)cc(F)cc12 | FGFR3 | enzyme activity, inhibitor | 0.1 µM | inhibition | 2.9% |
| CCOC(=O)[C@H]1Cc2c(cc([N+](=O)[O-])cc2[N+](=O)[O-])[C@H](O)[C@]12C(=O)Nc1cc(Br)ccc12 | CDK4 | cell-free assay, inhibitor, TR-FRET | 1 µM | inhibition | 32.9% |
| C[C@]12CC[C@H]3[C@@H](CCC4=CC(=O)CC[C@@H]43)[C@@H]1CC[C@@H]2O | HSD11B2 | enzyme activity, inhibitor | 20 µM, lysate | inhibition | < 40% |
| CCOC(=O)[C@H]1Cc2c(cc([N+](=O)[O-])cc2[N+](=O)[O-])[C@H](O)[C@]12C(=O)Nc1ccc(Br)cc12 | CDK4 | cell-free assay, inhibitor, TR-FRET | 1 µM | inhibition | 34.1% |
| Nc1ncc(-c2nc(N3CCOCC3)nc(N3CCOCC3)n2)c(C(F)F)n1 | Ribosomal protein S6 kinase alpha-1, N-terminal kinase domain (RPS6KA1, Homo sapiens, UniProt Q15418) | binding, competition with immobilised ligand | 10 µM | remaining binding | 75% |
